Test results from ChEMBL document CHEMBL1123551, “3-Pyrroline N-oxide bis(carbamate) tumor inhibitors as analogues of indicine N-oxide” (J Med Chem, 1987).

Legend:
P388 [1] = experiment: In vivo antileukemic activity against P388 lymphocytic leukemia at a dose of 15 mg/kg administered intraperitoneally expressed as ratio of survival of treated compared to untreated control animals; type: functional, Mus musculus; settings: route intraperitoneal
How it was run: (§1)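 Drug given ip as a solution in distilled water. Five daily doses, starting 24 h after ip tumor inoculation. % T/C is the survival of treated animals divided by that of untreated controls, expressed as a percent. Log cell kill (KE) is the log of tumor cell number at the end of treatment relative to the start. Weight change of treated animals is recorded relative to controls.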

P388 [2] = experiment: In vivo antileukemic activity against P388 lymphocytic leukemia at a dose of 3.75 mg/kg administered intraperitoneally expressed as log of the number of tumor cells (cell kill); type: ADME, organism-based; parameters: dose 3.75 mg/kg, route intraperitoneal; settings: mouse, ip
How it was run: (§2)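 P388 tumor inoculated ip. Drug solution in distilled water injected ip as five daily doses, starting 24 h after inoculation; some compounds were given as suspensions made fresh daily and used immediately.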

P388 [3] = experiment: In vivo antileukemic activity against P388 lymphocytic leukemia at a dose of 3.75 mg/kg administered intraperitoneally expressed as weight change of treated to control animals; type: functional, Mus musculus; settings: route intraperitoneal
How it was run: (§3)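 P388 leukemia inoculated ip. Test drug in distilled water given ip once daily for 5 days, beginning 24 h post-inoculation; some compounds were dosed as suspensions prepared fresh daily and used immediately. Read-out is body weight change of treated animals relative to untreated controls.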

P388 [4] = experiment: In vivo antileukemic activity against P388 lymphocytic leukemia at a dose of 3.75 mg/kg administered intraperitoneally expressed as ratio of survival of treated compared to untreated control animals; type: functional, Mus musculus; settings: route intraperitoneal; how it was run: as §1
P388 [5] = experiment: In vivo antileukemic activity against P388 lymphocytic leukemia at a dose of 7.5 mg/kg administered intraperitoneally expressed as weight change of treated to control animals; type: functional, Mus musculus; settings: route intraperitoneal; how it was run: as §3
P388 [6] = experiment: In vivo antileukemic activity against P388 lymphocytic leukemia at a dose of 30 mg/kg administered intraperitoneally expressed as weight change of treated to control animals; type: functional, Mus musculus; settings: route intraperitoneal; how it was run: as §3
P388 [7] = experiment: In vivo antileukemic activity against P388 lymphocytic leukemia at a dose of 7.5 mg/kg administered intraperitoneally expressed as ratio of survival of treated compared to untreated control animals; type: functional, Mus musculus; settings: route intraperitoneal; how it was run: as §1
P388 [8] = experiment: In vivo antileukemic activity against P388 lymphocytic leukemia at a dose of 30 mg/kg administered intraperitoneally expressed as log of the number of tumor cells (cell kill); type: ADME, organism-based; parameters: dose 30 mg/kg, route intraperitoneal; settings: mouse, ip; how it was run: as §2
P388 [9] = experiment: In vivo antileukemic activity against P388 lymphocytic leukemia at a dose of 30 mg/kg administered intraperitoneally expressed as ratio of survival of treated compared to untreated control animals; type: functional, Mus musculus; settings: route intraperitoneal; how it was run: as §1
P388 [10] = experiment: In vivo antileukemic activity against P388 lymphocytic leukemia at a dose of 15 mg/kg administered intraperitoneally expressed as weight change of treated to control animals; type: functional, Mus musculus; settings: route intraperitoneal; how it was run: as §3
P388 [11] = experiment: In vivo antileukemic activity against P388 lymphocytic leukemia at a dose of 15 mg/kg administered intraperitoneally expressed as log of the number of tumor cells (cell kill); type: ADME, organism-based; parameters: dose 15 mg/kg, route intraperitoneal; settings: mouse, ip; how it was run: as §2
P388 [12] = experiment: In vivo antileukemic activity against P388 lymphocytic leukemia at a dose of 7.5 mg/kg administered intraperitoneally expressed as log of the number of tumor cells (cell kill); type: ADME, organism-based; parameters: dose 7.5 mg/kg, route intraperitoneal; settings: mouse, ip; how it was run: as §2
P388 [13] = experiment: In vivo antileukemic activity against P388 lymphocytic leukemia at a dose of 12.5 mg/kg administered intraperitoneally expressed as weight change of treated to control animals; type: functional, Mus musculus; settings: route intraperitoneal; how it was run: as §3
P388 [14] = experiment: In vivo antileukemic activity against P388 lymphocytic leukemia at a dose of 100 mg/kg administered intraperitoneally expressed as ratio of survival of treated compared to untreated control animals; type: functional, Mus musculus; settings: route intraperitoneal; how it was run: as §1
P388 [15] = experiment: In vivo antileukemic activity against P388 lymphocytic leukemia at a dose of 400 mg/kg administered intraperitoneally expressed as ratio of survival of treated compared to untreated control animals; type: functional, Mus musculus; settings: route intraperitoneal; how it was run: as §1
P388 [16] = experiment: In vivo antileukemic activity against P388 lymphocytic leukemia at a dose of 25 mg/kg administered intraperitoneally expressed as weight change of treated to control animals; type: functional, Mus musculus; settings: route intraperitoneal; how it was run: as §3
P388 [17] = experiment: In vivo antileukemic activity against P388 lymphocytic leukemia at a dose of 200 mg/kg administered intraperitoneally expressed as ratio of survival of treated compared to untreated control animals; type: functional, Mus musculus; settings: route intraperitoneal; how it was run: as §1
P388 [18] = experiment: In vivo antileukemic activity against P388 lymphocytic leukemia at a dose of 25 mg/kg administered intraperitoneally expressed as ratio of survival of treated compared to untreated control animals; type: functional, Mus musculus; settings: route intraperitoneal; how it was run: as §1
P388 [19] = experiment: In vivo antileukemic activity against P388 lymphocytic leukemia at a dose of 25 mg/kg administered intraperitoneally expressed as log of the number of tumor cells (cell kill); type: ADME, organism-based; parameters: dose 25 mg/kg, route intraperitoneal; settings: mouse, ip; how it was run: as §2
P388 [20] = experiment: In vivo antileukemic activity against P388 lymphocytic leukemia at a dose of 200 mg/kg administered intraperitoneally expressed as log of the number of tumor cells (cell kill); type: ADME, organism-based; parameters: dose 200 mg/kg, route intraperitoneal; settings: mouse, ip; how it was run: as §2
P388 [21] = experiment: In vivo antileukemic activity against P388 lymphocytic leukemia at a dose of 12.5 mg/kg administered intraperitoneally expressed as ratio of survival of treated compared to untreated control animals; type: functional, Mus musculus; settings: route intraperitoneal; how it was run: as §1
P388 [22] = experiment: In vivo antileukemic activity against P388 lymphocytic leukemia at a dose of 400 mg/kg administered intraperitoneally expressed as log of the number of tumor cells (cell kill); type: ADME, organism-based; parameters: dose 400 mg/kg, route intraperitoneal; settings: mouse, ip; how it was run: as §2
P388 [23] = experiment: In vivo antileukemic activity against P388 lymphocytic leukemia at a dose of 200 mg/kg administered intraperitoneally expressed as weight change of treated to control animals; type: functional, Mus musculus; settings: route intraperitoneal; how it was run: as §3
P388 [24] = experiment: In vivo antileukemic activity against P388 lymphocytic leukemia at a dose of 100 mg/kg administered intraperitoneally expressed as weight change of treated to control animals; type: functional, Mus musculus; settings: route intraperitoneal; how it was run: as §3
P388 [25] = experiment: In vivo antileukemic activity against P388 lymphocytic leukemia at a dose of 50 mg/kg administered intraperitoneally expressed as weight change of treated to control animals; type: functional, Mus musculus; settings: route intraperitoneal; how it was run: as §3
P388 [26] = experiment: In vivo antileukemic activity against P388 lymphocytic leukemia at a dose of 50 mg/kg administered intraperitoneally expressed as ratio of survival of treated compared to untreated control animals; type: functional, Mus musculus; settings: route intraperitoneal; how it was run: as §1
P388 [27] = experiment: In vivo antileukemic activity against P388 lymphocytic leukemia at a dose of 100 mg/kg administered intraperitoneally expressed as log of the number of tumor cells (cell kill); type: ADME, organism-based; parameters: dose 100 mg/kg, route intraperitoneal; settings: mouse, ip; how it was run: as §2
P388 [28] = experiment: In vivo antileukemic activity against P388 lymphocytic leukemia at a dose of 12.5 mg/kg administered intraperitoneally expressed as log of the number of tumor cells (cell kill); type: ADME, organism-based; parameters: dose 12.5 mg/kg, route intraperitoneal; settings: mouse, ip; how it was run: as §2
P388 [29] = experiment: In vivo antileukemic activity against P388 lymphocytic leukemia at a dose of 50 mg/kg administered intraperitoneally expressed as log of the number of tumor cells (cell kill); type: ADME, organism-based; parameters: dose 50 mg/kg, route intraperitoneal; settings: mouse, ip; how it was run: as §2
P388 [30] = experiment: In vivo antileukemic activity against P388 lymphocytic leukemia at a dose of 400 mg/kg administered intraperitoneally expressed as weight change of treated to control animals; type: functional, Mus musculus; settings: route intraperitoneal; how it was run: as §3
P388 [31] = experiment: In vivo antileukemic activity against P388 lymphocytic leukemia at a dose of 240 mg/kg administered intraperitoneally expressed as weight change of treated to control animals; type: functional, Mus musculus; settings: route intraperitoneal; how it was run: as §3
P388 [32] = experiment: In vivo antileukemic activity against P388 lymphocytic leukemia at a dose of 240 mg/kg administered intraperitoneally expressed as ratio of survival of treated compared to untreated control animals; type: functional, Mus musculus; settings: route intraperitoneal; how it was run: as §1
P388 [33] = experiment: In vivo antileukemic activity against P388 lymphocytic leukemia at a dose of 240 mg/kg administered intraperitoneally expressed as log of the number of tumor cells (cell kill); type: ADME, organism-based; parameters: dose 240 mg/kg, route intraperitoneal; settings: mouse, ip; how it was run: as §2

SMILES	Weight change (P388 [13])	T/C (P388 [14])	Weight change (P388 [16])	T/C (P388 [18])	KE (P388 [19])	T/C (P388 [21])	Weight change (P388 [24])	Weight change (P388 [25])	T/C (P388 [26])	KE (P388 [27])	KE (P388 [28])	KE (P388 [29])	further results
CC(C)NC(=O)OCc1cn(C)c(-c2ccccc2)c1COC(=O)NC(C)C	–	–	–	–	–	–	–	–	–	–	–	–	T/C (P388 [1]): 181%; KE (P388 [2]): -0.7; Weight change (P388 [3]): -0.5 g; T/C (P388 [4]): 129%; Weight change (P388 [5]): -1.9 g; Weight change (P388 [6]): -3.4 g; T/C (P388 [7]): 145%; KE (P388 [8]): 1.99; T/C (P388 [9]): 171%; Weight change (P388 [10]): -3.2 g; KE (P388 [11]): 2.63; KE (P388 [12]): 0.32
CNC(=O)OCC1=CC[N+](C)([O-])C1COC(=O)NC (centres undefined)	-3.8 g	159%	-1.2 g	122%	-1.23	142%	-2.1 g	-1.5 g	145%	1.7	0.39	0.62	T/C (P388 [15]): 143%; T/C (P388 [17]): 150%; KE (P388 [20]): 1; KE (P388 [22]): 0.34; Weight change (P388 [23]): -2.4 g; Weight change (P388 [30]): -5.7 g
C[N+]1([O-])CC=CC1	–	–	–	–	–	–	–	–	–	–	–	–	Weight change (P388 [31]): -0.2 g; T/C (P388 [32]): 108%; KE (P388 [33]): -0.12
CC(C)NC(=O)OCC1=C(COC(=O)NC(C)C)C(C)(C)[N+](C)([O-])C1c1ccccc1 (centres undefined)	2.1 g	107%	0.1 g	100%	-1.64	108%	0.7 g	0.9 g	107%	-1.53	-1.54	-1.53	–
CC(C)NC(=O)OCC1=C(COC(=O)NC(C)C)C(c2ccccc2)[N+](C)([O-])C1 (centres undefined)	1.6 g	134%	-0.1 g	109%	-1.5	115%	-1.5 g	-0.6 g	116%	-0.11	-1.21	-1.16	–
CC(C)NC(=O)OCC1=C(COC(=O)NC(C)C)C(c2ccccc2)N(C)C1 (centres undefined)	0 g	225%	-0.9 g	136%	0	121%	-2.2 g	-2 g	145%	5.18	0.84	0.53	–
